Our source for the EC50, Activity and Kd values is ChEMBL document CHEMBL1133058, “(+)-4-phosphonophenylglycine (PPG) a new group III selective metabotropic glutamate receptor agonist” (Bioorg Med Chem Lett, 2000).

Molecules are shown by their SMILES. The source made the active and inactive calls. No cut-off for these calls is given here.

For test [1], the target named is T1, Metabotropic glutamate receptor 4 (Rattus norvegicus, UniProt P31423). In words: Effective concentration against Metabotropic glutamate receptor 4.
Test [2] addresses T1, Metabotropic glutamate receptor 4. Briefly: Effective concentration against rat Metabotropic glutamate receptor 4.
For test [3], the target named is Metabotropic glutamate receptor 1 (Homo sapiens) (UniProt Q13255). In words: Activity against human Metabotropic glutamate receptor 1 up to a concentration of 300 uM; Not active.
The target in test [4] is Metabotropic glutamate receptor 3 (Homo sapiens) (UniProt Q14832). In words: Activity against Metabotropic glutamate receptor 3; Not active.
Test [5] has the same target. Briefly: Activity against human Metabotropic glutamate receptor 3 up to a concentration of 300 uM; Not active.
The target in test [6] is Metabotropic glutamate receptor 5 (Homo sapiens) (UniProt P41594). Briefly: Activity against human Metabotropic glutamate receptor 5 up to a concentration of 300 uM; Not active.
Test [7] concerns the target Metabotropic glutamate receptor 2 (Homo sapiens) (UniProt Q14416). Briefly: Activity against human Metabotropic glutamate receptor 2 up to a concentration of 300 uM; Not active.
Test [8] concerns the target Metabotropic glutamate receptor 6 (Homo sapiens) (UniProt O15303). Briefly: Activity against Metabotropic glutamate receptor 6; Not active.
The target of test [9] is Glutamate NMDA receptor; GRIN1/GRIN2A (Homo sapiens) (UniProt Q05586+Q12879). Briefly: Activity against cloned ionotropic N-methyl-D-aspartate glutamate receptor 1/2A; Not active. It is filed as protein-complex assay.
Test [10] has as its target Glutamate NMDA receptor; GRIN1/GRIN2B (Homo sapiens) (UniProt Q05586+Q13224). In words: Activity against cloned ionotropic N-methyl-D-aspartate glutamate receptor 1/2B; Not active. The format is protein-complex assay.
Test [11] addresses Glutamate [NMDA] receptor (Homo sapiens) (UniProt Q05586+Q12879+Q13224+O15399+O60391+Q14957+Q8TCU5). Briefly: Binding affinity (100 uM) against N-methyl-D-aspartate glutamate receptor using [3H]CPP binding was determined; No activity. The format is protein-complex assay.
Test [12] has as its target T2, Metabotropic glutamate receptor 4 (Homo sapiens, UniProt Q14833). Briefly: Compound was evaluated for the inhibition of forskolin stimulated cAMP accumulation in CHO cells expressing hmGluR4a. The format is functional, cell-based. In short, it runs like this: (§1)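 Human mGluR4a or mGluR7b stably expressed in CHO cells; both enantiomers tested in the same functional assay, with cAMP measured by radioimmunoassay and EC50 values reported.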

Test [13] has as its target T3, Metabotropic glutamate receptor 7 (Homo sapiens, UniProt Q14831). In words: Compound was evaluated for the inhibition of forskolin stimulated cAMP accumulation in CHO cells expressing hmGluR7b. It is filed as functional, cell-based. Put shortly: as §1
In general terms: Changes in cAMP serve as a functional read-out for many G protein-coupled receptors.

The target in test [14] is T3, Metabotropic glutamate receptor 7. In words: Inhibition of forskolin stimulated cAMP accumulation in CHO cells expressing hmGluR7b at a concentration of 500 uM; Inactive.
The target in test [15] is T2, Metabotropic glutamate receptor 4. Briefly: Inhibition of forskolin stimulated cAMP accumulation in CHO cells expressing hmGluR4a at a concentration of 2000 uM; Inactive.
For test [16], the target named is Glutamate receptor ionotropic, NMDA 1 (Homo sapiens, UniProt Q05586). In words: Dissociation constant against N-methyl-D-aspartate glutamate receptor using [3H]CPP binding was determined.

T2 sequence (Q14833 whole entry): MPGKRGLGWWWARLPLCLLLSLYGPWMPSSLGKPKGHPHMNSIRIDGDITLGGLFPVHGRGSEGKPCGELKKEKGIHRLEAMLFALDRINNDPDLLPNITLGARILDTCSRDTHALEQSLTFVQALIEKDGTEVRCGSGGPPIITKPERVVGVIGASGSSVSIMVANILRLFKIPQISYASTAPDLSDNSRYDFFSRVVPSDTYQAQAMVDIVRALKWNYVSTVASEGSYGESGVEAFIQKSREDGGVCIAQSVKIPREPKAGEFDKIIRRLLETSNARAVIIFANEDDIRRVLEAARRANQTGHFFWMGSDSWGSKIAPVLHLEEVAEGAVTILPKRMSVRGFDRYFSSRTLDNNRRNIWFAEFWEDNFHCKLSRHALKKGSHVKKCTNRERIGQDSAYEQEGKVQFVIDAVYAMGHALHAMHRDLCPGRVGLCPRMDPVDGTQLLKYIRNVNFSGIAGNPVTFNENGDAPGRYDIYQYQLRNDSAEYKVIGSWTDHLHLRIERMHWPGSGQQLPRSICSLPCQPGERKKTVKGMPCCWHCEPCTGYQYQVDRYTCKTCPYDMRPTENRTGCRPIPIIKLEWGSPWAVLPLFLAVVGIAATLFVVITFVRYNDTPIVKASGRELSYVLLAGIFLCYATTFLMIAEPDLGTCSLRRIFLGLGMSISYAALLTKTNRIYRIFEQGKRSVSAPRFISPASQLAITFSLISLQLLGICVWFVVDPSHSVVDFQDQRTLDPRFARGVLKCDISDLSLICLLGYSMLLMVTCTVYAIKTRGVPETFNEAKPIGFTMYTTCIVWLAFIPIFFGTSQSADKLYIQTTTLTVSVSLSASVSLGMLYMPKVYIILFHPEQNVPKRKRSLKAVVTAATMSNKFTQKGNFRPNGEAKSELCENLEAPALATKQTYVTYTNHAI
T3 sequence (Q14831 whole entry): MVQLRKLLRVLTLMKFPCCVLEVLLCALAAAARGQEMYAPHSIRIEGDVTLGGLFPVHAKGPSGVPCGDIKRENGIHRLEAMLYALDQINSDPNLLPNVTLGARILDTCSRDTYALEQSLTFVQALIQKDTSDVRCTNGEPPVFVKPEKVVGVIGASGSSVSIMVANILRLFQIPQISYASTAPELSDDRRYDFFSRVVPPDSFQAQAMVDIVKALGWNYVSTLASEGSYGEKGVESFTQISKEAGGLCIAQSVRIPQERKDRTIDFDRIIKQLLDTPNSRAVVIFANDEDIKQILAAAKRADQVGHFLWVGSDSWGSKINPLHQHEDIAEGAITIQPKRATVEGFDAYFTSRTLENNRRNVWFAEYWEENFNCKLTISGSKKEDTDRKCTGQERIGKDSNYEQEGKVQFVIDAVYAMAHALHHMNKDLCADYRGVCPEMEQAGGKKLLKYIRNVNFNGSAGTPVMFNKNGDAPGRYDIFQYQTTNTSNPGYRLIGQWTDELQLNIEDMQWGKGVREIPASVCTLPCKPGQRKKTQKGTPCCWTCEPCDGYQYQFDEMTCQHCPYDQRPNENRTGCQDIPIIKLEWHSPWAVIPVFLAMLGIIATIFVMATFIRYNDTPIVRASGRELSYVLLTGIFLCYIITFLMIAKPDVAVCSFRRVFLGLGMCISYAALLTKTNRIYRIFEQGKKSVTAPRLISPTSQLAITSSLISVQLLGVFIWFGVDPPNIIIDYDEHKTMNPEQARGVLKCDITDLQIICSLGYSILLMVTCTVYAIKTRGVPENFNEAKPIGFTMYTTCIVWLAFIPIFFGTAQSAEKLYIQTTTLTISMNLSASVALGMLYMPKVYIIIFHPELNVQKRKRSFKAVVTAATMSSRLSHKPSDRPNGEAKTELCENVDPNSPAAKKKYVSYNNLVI
Metabotropic glutamate receptor 3 (Homo sapiens), sequence (Q14832 23-879 limits assumed): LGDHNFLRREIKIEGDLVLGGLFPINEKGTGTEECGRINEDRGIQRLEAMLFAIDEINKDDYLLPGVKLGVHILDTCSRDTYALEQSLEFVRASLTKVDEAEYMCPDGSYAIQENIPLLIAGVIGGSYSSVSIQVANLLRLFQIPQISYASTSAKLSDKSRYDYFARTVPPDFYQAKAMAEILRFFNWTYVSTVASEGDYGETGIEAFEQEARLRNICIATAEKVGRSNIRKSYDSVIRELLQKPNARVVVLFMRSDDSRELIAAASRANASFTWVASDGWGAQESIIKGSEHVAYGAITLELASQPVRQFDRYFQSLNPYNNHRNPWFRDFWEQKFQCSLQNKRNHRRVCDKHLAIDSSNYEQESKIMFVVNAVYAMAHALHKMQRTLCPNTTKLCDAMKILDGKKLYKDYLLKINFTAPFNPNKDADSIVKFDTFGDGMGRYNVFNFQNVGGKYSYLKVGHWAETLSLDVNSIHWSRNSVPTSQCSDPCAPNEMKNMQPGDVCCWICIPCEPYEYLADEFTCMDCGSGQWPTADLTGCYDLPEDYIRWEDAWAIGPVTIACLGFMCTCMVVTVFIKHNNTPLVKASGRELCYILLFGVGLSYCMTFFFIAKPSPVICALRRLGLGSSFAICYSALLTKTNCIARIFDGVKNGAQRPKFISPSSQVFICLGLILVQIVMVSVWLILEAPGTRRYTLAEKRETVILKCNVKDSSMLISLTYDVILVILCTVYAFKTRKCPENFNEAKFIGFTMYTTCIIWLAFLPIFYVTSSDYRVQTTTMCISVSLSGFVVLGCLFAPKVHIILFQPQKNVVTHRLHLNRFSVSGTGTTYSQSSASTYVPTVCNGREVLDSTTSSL
T1 sequence (P31423 whole entry): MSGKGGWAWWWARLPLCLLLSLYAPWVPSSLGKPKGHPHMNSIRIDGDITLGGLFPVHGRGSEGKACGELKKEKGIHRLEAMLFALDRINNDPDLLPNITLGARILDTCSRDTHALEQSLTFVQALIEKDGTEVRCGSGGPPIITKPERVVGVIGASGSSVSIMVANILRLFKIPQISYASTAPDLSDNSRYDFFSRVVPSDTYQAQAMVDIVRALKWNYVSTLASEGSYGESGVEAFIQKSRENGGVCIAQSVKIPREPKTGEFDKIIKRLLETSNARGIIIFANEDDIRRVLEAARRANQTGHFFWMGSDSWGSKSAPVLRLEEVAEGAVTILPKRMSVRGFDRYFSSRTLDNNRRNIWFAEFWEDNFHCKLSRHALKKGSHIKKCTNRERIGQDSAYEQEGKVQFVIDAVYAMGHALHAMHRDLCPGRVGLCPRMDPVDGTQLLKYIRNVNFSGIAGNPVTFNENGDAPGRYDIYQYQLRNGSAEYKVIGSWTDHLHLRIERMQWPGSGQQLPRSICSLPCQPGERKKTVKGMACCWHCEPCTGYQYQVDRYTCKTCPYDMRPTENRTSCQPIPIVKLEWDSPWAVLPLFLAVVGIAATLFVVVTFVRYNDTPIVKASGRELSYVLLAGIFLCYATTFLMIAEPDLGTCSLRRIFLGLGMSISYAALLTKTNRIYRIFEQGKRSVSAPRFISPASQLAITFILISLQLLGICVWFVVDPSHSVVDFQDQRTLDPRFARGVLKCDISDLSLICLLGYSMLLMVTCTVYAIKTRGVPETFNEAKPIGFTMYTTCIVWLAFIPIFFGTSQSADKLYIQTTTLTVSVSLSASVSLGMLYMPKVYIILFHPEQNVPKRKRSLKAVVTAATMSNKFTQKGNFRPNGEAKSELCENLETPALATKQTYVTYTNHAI
Metabotropic glutamate receptor 6 (Homo sapiens), sequence (O15303 whole entry): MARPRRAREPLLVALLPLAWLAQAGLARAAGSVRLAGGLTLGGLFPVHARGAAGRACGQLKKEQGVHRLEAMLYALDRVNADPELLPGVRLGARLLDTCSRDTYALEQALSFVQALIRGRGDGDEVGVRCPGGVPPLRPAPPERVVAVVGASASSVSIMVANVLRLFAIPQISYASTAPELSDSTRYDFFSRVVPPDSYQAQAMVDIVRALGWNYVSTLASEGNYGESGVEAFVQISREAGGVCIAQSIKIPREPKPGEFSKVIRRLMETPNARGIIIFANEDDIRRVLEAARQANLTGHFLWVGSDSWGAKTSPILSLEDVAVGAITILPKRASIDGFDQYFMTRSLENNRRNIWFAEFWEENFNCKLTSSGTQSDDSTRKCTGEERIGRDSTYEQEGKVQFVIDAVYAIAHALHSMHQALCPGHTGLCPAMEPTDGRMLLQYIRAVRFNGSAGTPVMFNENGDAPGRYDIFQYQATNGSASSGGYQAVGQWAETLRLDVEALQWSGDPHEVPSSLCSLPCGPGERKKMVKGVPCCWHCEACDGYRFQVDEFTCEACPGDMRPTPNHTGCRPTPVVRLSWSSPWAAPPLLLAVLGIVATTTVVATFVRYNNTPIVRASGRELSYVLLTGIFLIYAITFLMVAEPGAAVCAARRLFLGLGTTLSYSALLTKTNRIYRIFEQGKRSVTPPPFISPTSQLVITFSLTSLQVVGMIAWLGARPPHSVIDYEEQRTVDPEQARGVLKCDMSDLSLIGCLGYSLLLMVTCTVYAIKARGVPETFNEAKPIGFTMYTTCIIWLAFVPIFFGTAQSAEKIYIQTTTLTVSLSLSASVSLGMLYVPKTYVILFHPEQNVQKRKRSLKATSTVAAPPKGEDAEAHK

The term EC50 denotes the concentration at which the effect is half-maximal. A low value points to an effect from little substance. As for `NC1(C(=O)O)CC1CP(=O)(O)O` (stereo not drawn), in [1], the concentration for a half-maximal effect (EC50) was determined as 0.5 µM.
`NC1(C(=O)O)CC(=CP(=O)(O)O)C1` (stereo not drawn) showed a concentration for a half-maximal effect (EC50) in test [2] of 4.5 µM.
On to `NC(C(=O)O)c1ccc(P(=O)(O)O)cc1` (stereo in doubt) [listing 1 of 2 here], for which the outcome in test [3], in test [4], in [5], in test [6], in test [7] and in test [8] was inactive. In addition, the result in test [9], in [10] and in [11] was inactive.
As to `NC(C(=O)O)c1ccc(P(=O)(O)O)cc1` (single isomer, unassigned; (+)), the EC50 in test [12] stood at 3.2 µM; in [13], 48 µM.
Regarding `NC(C(=O)O)c1ccc(P(=O)(O)O)cc1` (stereo not drawn), the half-maximal effective concentration (EC50) result in test [14] and in [15] was “Not Active” throughout.
As for `NC(C(=O)O)c1ccc(P(=O)(O)O)cc1` (stereo in doubt) [listing 2 of 2 here], the EC50 in test [12] turned out to be 5.2 µM; in [13] it was 185 µM.
By Kd is commonly meant a measure of binding affinity in units of concentration. A high value points to lower affinity. For `NC(C(=O)O)c1ccc(CP(=O)(O)O)cc1` (stereo not drawn), in test [16], binding was put at a Kd of 3 µM.
